According to ChEMBL document CHEMBL2424651, “Synthesis and antiproliferative activity of new cytotoxic tri- and tetraazabenzo[3,2-a]fluorene-5,6-dione derivatives” (Bioorg Med Chem Lett, 2013):

Legend:
NCI-H460 = assay: Cytotoxicity against human NCI-H460 cells after 48 hrs by resazurin dye assay; assay type: functional, cell-based; details: NCI-H460, 48 h
Outline: (§1)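 Cells were seeded in the supplier-recommended growth medium and grown 24 h at 37 °C/5% CO2, with density set per line to give a linear signal. Compound exposure was 48 h in total. Resazurin (0.2 mg/mL in DPBS) was added for the final 3 h, and fluorescence was read at 590 nm. Data were expressed as % efficacy against non-treated cells and cell-free blanks on each plate. EC50 came from non-linear regression.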

SK-OV-3 [1] = assay: Cytotoxicity against human SKOV3 cells after 48 hrs by resazurin dye assay; assay type: functional, cell-based; details: SK-OV-3, 48 h; outline: as §1
[2] = Cytotoxicity against human KB/HeLa cells after 48 hrs by resazurin dye assay; assay type: functional, cell-based; outline: as §1
SK-OV-3 [3] = assay: Cytotoxicity against human SKOV3 cells at 31.6 uM after 48 hrs by resazurin dye assay; assay type: functional; details: SK-OV-3, 48 h

SMILES | EC50 (NCI-H460) | EC50 (SK-OV-3 [1]) | EC50 [2] | inhibition at 31.6 µM (SK-OV-3 [3])
O=C1C(=O)c2c(nc3ccccn23)-c2cnccc21 | 620 nM | 1220 nM | 917 nM | –
O=C1/C(=N\OCCO)c2cnccc2-c2nc3ccccn3c21 | 521 nM | 2060 nM | 532 nM | –
O=C1c2c(O)ccc(O)c2C(=O)c2c(NCCNCCO)ccc(NCCNCCO)c21 [MITOXANTRONE] | 30 nM | – | 420 nM | –
COc1cccc2c1C(=O)c1c(O)c3c(c(O)c1C2=O)C[C@@](O)(C(=O)CO)C[C@@H]3O[C@H]1C[C@H](N)[C@H](O)[C@H](C)O1 [DOXORUBICIN] | 40 nM | 290 nM | 250 nM | –
CN(C)CCO/N=C1\C(=O)c2c(nc3ccccn23)-c2cnccc21 | 2670 nM | 2930 nM | 6150 nM | –
O=C1C(=O)c2c(nc3ccc(Cl)cn23)-c2ccncc21 | 342 nM | 525 nM | 394 nM | –
O=C1/C(=N\OCCO)c2ccncc2-c2nc3ccccn3c21 | 3880 nM | 14700 nM | 4350 nM | –
O=C1C(=O)c2c(nc3ccccn23)-c2ccncc21 | 242 nM | 498 nM | 244 nM | –
O=C1C(=O)c2c(nc3ccccn23)-c2ncncc21 | 337 nM | 283 nM | 145 nM | –
CN(C)CCO/N=C1\C(=O)c2c(nc3ccccn23)-c2ccncc21 | 414 nM | 931 nM | 406 nM | –
CN(C)CCN(C)c1cc2c(cn1)C(=O)C(=O)c1c-2nc2ccc(Cl)cn12 | 2140 nM | – | 2800 nM | < 30%
